Data published in article PMC2859091 (Journal of natural products, 2010).

Experiments:
[1] = system: Candida albicans (ATCC 44506); test: Antimicrobial assay, C. albicans; type: cell-based; conditions: at the concentrations tested
[2] = system: PANC-1 pancreatic carcinoma; test: Cytotoxicity; type: cell-based, human
Procedure, shortened: (§1)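 Test compound assessed for effect on proliferation of human PANC-1 pancreatic carcinoma and DLD-1 colorectal adenocarcinoma cells, both lines obtained from ATCC. The procedure follows a previously described protocol. Each sample was assayed at least three times to derive the final value.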

[3] = system: Pseudomonas aeruginosa (ATCC 27853); test: Antimicrobial assay, P. aeruginosa; type: cell-based; conditions: at the concentrations tested
[4] = system: DLD-1 human colorectal adenocarcinoma; test: Cytotoxicity; type: cell-based
Procedure, shortened: as §1

[5] = target: MCL-1 binding to Bak (Homo sapiens, UniProt Q07820); test: MCL-1 assay
[6] = system: NCI/ADR-Res (multi drug resistant ovarian cancer cell line); test: Cytotoxicity; type: cell-based, human; conditions: at a concentration of 5.2 µM

MCL-1 binding to Bak, sequence (Q07820 whole entry): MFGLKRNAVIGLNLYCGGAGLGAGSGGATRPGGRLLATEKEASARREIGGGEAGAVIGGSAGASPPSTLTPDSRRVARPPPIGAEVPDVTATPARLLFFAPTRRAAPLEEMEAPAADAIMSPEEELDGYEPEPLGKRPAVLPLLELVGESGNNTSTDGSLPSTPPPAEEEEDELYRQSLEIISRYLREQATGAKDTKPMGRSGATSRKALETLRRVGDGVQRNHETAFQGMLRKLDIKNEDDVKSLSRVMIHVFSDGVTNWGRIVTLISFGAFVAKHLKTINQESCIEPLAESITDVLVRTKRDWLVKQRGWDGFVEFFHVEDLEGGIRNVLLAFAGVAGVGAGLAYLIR

## CCC[C@@H](O)Cc1c(Br)c(O)c2c(=O)c3c(O)cc(O)c4c5c(O)cc(O)c6c(=O)c7c(O)c(Br)c(C[C@H](C)O)c8c1c2c(c34)c(c65)c78 [Gymnochrome E, 1,6,8,10,11,13-hexahydroxy-2,5-dibromo-3-(2-hydroxypropyl)-4-(2-hydroxypentyl)-phenanthroperylene-7,14-quinone]
[1]
  activity against Candida albicans: did not show activity
[2]; at a concentration of 6.4 µM
  inhibitory activity against PANC-1: did not show significant inhibitory activity
[3]
  activity against Pseudomonas aeruginosa: did not show activity
[4]; at a concentration of 6.4 µM
  inhibitory activity against DLD-1: did not show significant inhibitory activity

## CCC[C@@H](O)Cc1c(Br)c(O)c2c(=O)c3c(O)c(Br)c(O)c4c5c(O)c(Br)c(O)c6c(=O)c7c(O)c(Br)c(C[C@H](O)CCC)c8c1c2c(c34)c(c65)c78 [Gymnochrome F, 1,6,8,10,11,13-hexahydroxy-2,5,9,12-tetrabromo-3,4-(2-hydroxypentyl)-phenanthroperylene-7,14-quinone]
[5]
  inhibition of MCL-1 binding to Bak (in words): moderate inhibitor
[1]
  activity against Candida albicans: did not show activity
[2]; at a concentration of 5.2 µM
  inhibitory activity against PANC-1: did not show significant inhibitory activity
[6]
  inhibitory activity against NCI/ADR-Res: did not show significant inhibitory activity
[3]
  activity against Pseudomonas aeruginosa: did not show activity
[4]; at a concentration of 5.2 µM
  inhibitory activity against DLD-1: did not show significant inhibitory activity
